In ChEMBL document CHEMBL1121974, “Structure-activity relationships of some technetium-99m labeled [(thioethyl)amino] carboxylates” (J Med Chem, 1982):

Assays:
Mus musculus [1] = test: Percent injected radioactivity was determined in blood after intravenous administration into the tail vein of male swiss albino mice after 60 min; type: ADME, organism-based; conditions: in vivo, 1 h
How it was run: (§1)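 Mice weighing 20–25 g received 0.2 mL (2 μCi) and were held in metabolic cages. At 60 min they were killed with ether, with the penis ligated. Organs were γ-counted, tail counts were subtracted from the dose, and values are the mean of five ±SD.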

Mus musculus [2] = test: Percent injected radioactivity was determined in intestine after intravenous administration into the tail vein of male swiss albino mice, after 60 min; type: ADME, organism-based; conditions: in vivo, 1 h; how it was run: as §1
Mus musculus [3] = test: Percent injected radioactivity was determined in kidney after intravenous administration into the tail vein of male swiss albino mice after 60 min; type: ADME, organism-based; conditions: in vivo, 1 h; how it was run: as §1
Mus musculus [4] = test: Percent injected radioactivity was determined in liver and gallbladder after intravenous administration into the tail vein of male swiss albino mice after 60 min; type: ADME, organism-based; design: concentration or dose not given beside the values; conditions: in vivo, 1 h; how it was run: as §1
Mus musculus [5] = test: Percent injected radioactivity was determined in muscle after intravenous administration into the tail vein of male swiss albino mice after 60 min; type: ADME, organism-based, Muscle tissue; design: concentration or dose not given beside the values; conditions: in vivo, 1 h; how it was run: as §1
Mus musculus [6] = test: Percent injected radioactivity was determined in urine after intravenous administration into the tail vein of male swiss albino mice after 60 min; type: ADME, organism-based; design: concentration or dose not given beside the values; conditions: in vivo, 1 h; how it was run: as §1
[7] = Acidity constant pK1 was measured; type: ADME; conditions: read-out: pK1
How it was run: (§2)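 Acid-base titration of the free ligands over a pH range, followed by the chemical shifts of nonlabile protons. Macroscopic constants were assigned to the COOH, SH and NH⁺ dissociation steps; microscopic constants were not obtained.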

[8] = Acidity constant pK3 was measured; type: ADME; conditions: read-out: pK3; how it was run: as §2
[9] = Acidity constant pK2 was measured; type: ADME; conditions: read-out: pK2; how it was run: as §2
[10] = Acidity constant pK3' was measured; type: ADME; conditions: read-out: pK3'; how it was run: as §2

Row | Structure (SMILES) | Radioactivity (Mus musculus [1]) | Radioactivity (Mus musculus [2]) | Radioactivity (Mus musculus [3]) | Radioactivity (Mus musculus [4]) | Radioactivity (Mus musculus [5]) | Radioactivity (Mus musculus [6]) | pKa [7] | pKa [8] | pKa [9] | pKa [10]
1 | O=C(O)CN(CCS)CC(=O)O | 3.598% | 4.743% | 5.677% | 1.92% | 7.553% | 52.11% | 1.9 | 10.6 | 7.7 | –
2 | O=C(O)C(S)C(S)C(=O)O (stereo not drawn) | 18.873% | 5.693% | 21.823% | 12.617% | 24.17% | 30.04% | – | – | – | –
3 | Cl.O=C(O)CNCCS | 4.176% | 16.702% | 5.318% | 5.448% | 6.988% | 36.323% | 2.6 | 11.6 | 8.5 | –
4 | O=C(O)CN(CCS)CCN(CCS)CC(=O)O | 3.46% | 16.924% | 5.62% | 4.3% | 3.472% | 39.5% | 1.1 | 11.6 | 9 | 4.6
5 | CCSCCN(CC(=O)O)CC(=O)O | 4.55% | 25.533% | 3.567% | 8.568% | 3.56% | 34.1% | – | – | – | –
6 | O=C(O)CN(CCSCc1ccccc1)CC(=O)O | 2.627% | 58.02% | 2.083% | 8.429% | 3.32% | 11.371% | 2.1 | 9.1 | – | –

Next, values leading:

Row | Radioactivity (Mus musculus [1]) | Radioactivity (Mus musculus [2]) | Radioactivity (Mus musculus [3]) | Radioactivity (Mus musculus [4]) | Radioactivity (Mus musculus [5]) | Radioactivity (Mus musculus [6]) | pKa [7] | pKa [8] | pKa [9] | pKa [10] | Structure (SMILES)
7 | 4.64% | 8.9% | 4.24% | 3.085% | 7.97% | 50.09% | 2.3 | 9.2 | – | – | O=C(O)CN(CCSSCCN(CC(=O)O)CC(=O)O)CC(=O)O
8 | 2.8% | 52.4% | 2.767% | 12.7% | 4.013% | 15.967% | – | – | – | – | CCCCSCCN(CC(=O)O)CC(=O)O
9 | 4.41% | 51.3% | 1.842% | 22.748% | 5.254% | 9.74% | – | – | – | – | O=C(O)CN(CCSc1ccc2ccccc2c1)CC(=O)O
